In ChEMBL document CHEMBL1799933, “Discovery of a selective allosteric M1 receptor modulator with suitable development properties based on a quinolizidinone carboxylic acid scaffold” (J Med Chem, 2011):
Changes are numbered by the printed parent chain.

How the values were obtained:
[1] = Half life in rat at 3 mg/kg, po and 1 mg/kg, iv; assay type: ADME, organism-based; settings: in vivo
Summary of the method: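 Rats (n = 2) dosed orally at 3 mg/kg and IV at 1 mg/kg. Interanimal variability under 20% for all values.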

[2] = Metabolic stability in monkey NADPH-fortified hepatic microsomes assessed as oxidative metabolism; assay type: ADME, Macaca mulatta, Liver; settings: rhesus monkey
Summary of the method: (§1)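 Compound incubated with NADPH-fortified hepatic microsomes from rat, dog, monkey or human. Oxidative metabolism monitored.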

[3] = Ratio of drug level in cerebrospinal fluid to fraction unbound level in plasma of Sprague-Dawley rat at 10 mg/kg, po; assay type: ADME, organism-based; parameters: dose 10 mg/kg, route oral; settings: in vivo
[4] = target: T1, Muscarinic acetylcholine receptor M1 (Macaca mulatta) (UniProt P56489); test: Agonist activity at rhesus monkey muscarinic M1 receptor expressed in CHOK1 cells assessed as potentiation of acetylcholine-induced calcium mobilization preincubated for 4 mins measured after 1 hr by FLIPR assay; assay type: functional, cell-based; settings: CHO-K1
T1 sequence (whole entry): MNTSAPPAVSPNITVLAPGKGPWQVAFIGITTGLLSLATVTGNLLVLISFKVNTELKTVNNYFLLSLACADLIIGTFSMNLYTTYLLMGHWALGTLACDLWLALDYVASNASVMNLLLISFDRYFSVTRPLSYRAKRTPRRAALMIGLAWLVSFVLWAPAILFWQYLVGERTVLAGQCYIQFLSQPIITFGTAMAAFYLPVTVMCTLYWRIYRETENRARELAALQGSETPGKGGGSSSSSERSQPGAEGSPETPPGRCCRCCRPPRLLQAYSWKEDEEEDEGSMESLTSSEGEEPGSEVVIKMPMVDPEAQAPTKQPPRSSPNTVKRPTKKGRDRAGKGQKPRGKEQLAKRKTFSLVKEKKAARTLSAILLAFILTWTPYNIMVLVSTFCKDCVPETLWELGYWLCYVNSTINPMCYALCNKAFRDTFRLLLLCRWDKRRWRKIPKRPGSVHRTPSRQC
Summary of the method: (§2)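 CHO-NFAT cells expressing the named muscarinic receptor (human M1–M4; rhesus, dog or rat M1 in CHO-K1) were plated at 25,000 cells/well and grown overnight at 37 °C, 6% CO2. Cells were loaded with 1 μM Fluo-4AM for 1 h, washed, and preincubated 4 min with serially diluted compound (final DMSO 0.67%). They were then stimulated 4 min with an EC20 of ACh, and Ca2+ flux was read by FLIPR384.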

[5] = target: T2, Muscarinic acetylcholine receptor M1 (Mus musculus) (UniProt P12657); test: Agonist activity at mouse muscarinic M1 receptor expressed in CHOK1 cells assessed as potentiation of acetylcholine-induced calcium mobilization preincubated for 4 mins measured after 1 hr by FLIPR assay; assay type: functional, cell-based; settings: CHO-K1
T2 sequence (whole entry): T1 sequence (whole entry) with A5V, T254S, P265A, D277E, R320K, A337G, I413V
Summary of the method: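 CHO-NFAT cells (CHO-K1 background) expressing mouse M1, plated 25,000/well, grown overnight at 37 °C, 6% CO2. Cells washed in HBSS with 20 mM Hepes, 2.5 mM probenecid, 0.1% BSA, then loaded with 1 μM Fluo-4AM for 1 h at 37 °C. Compound (final 0.67% DMSO) preincubated 4 min, then stimulated 4 min with EC20 ACh. Ca2+ flux read on FLIPR384.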

[6] = Metabolic stability in human NADPH-fortified hepatic microsomes assessed as oxidative metabolism; assay type: ADME, Liver; summary of the method: as §1
[7] = Passive permeability of the compound at 5 uM; assay type: ADME; settings: not told
[8] = target: T3, Muscarinic acetylcholine receptor M1 (Rattus norvegicus) (UniProt P08482); test: Agonist activity at rat muscarinic M1 receptor expressed in CHOK1 cells assessed as potentiation of acetylcholine-induced calcium mobilization preincubated for 4 mins measured after 1 hr by FLIPR assay; assay type: functional, cell-based; settings: CHO-K1; summary of the method: as §2
T3 sequence (whole entry): T1 sequence (whole entry) with A5V, T254S, P265A, D277E, P309S, R320K, A337G, I413V

[9] = Agonist activity at dog muscarinic M1 receptor expressed in CHOK1 cells assessed as potentiation of acetylcholine-induced calcium mobilization preincubated for 4 mins measured after 1 hr by FLIPR assay; assay type: functional, Canis lupus familiaris, CHO-K1; summary of the method: as §2
[10] = Clearance in dog at 3 mg/kg, po and 1 mg/kg, iv; assay type: ADME, organism-based, Canis lupus familiaris; settings: in vivo
Summary of the method: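 Dog PK, n = 2 animals. Given orally at 3 mg/kg and intravenously at 1 mg/kg. Interanimal variability under 20% for all values.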

Compound: N#CC1(c2ccccn2)CCN(Cc2cc(C(=O)O)c(=O)n3ccccc23)CC1 [MSD-M1PAM]
- half-life [1]: 1.7 h
- Stability [2]: Stable
- Ratio [3]: 0.3
- IP [4]: 49 nM
- IP [5]: 69 nM
- Stability [6]: Stable
- Papp at 5 µM [7]: 18 ×10⁻⁶ cm/s
- IP [8]: 89 nM
- IP [9]: 100 nM
- clearance [10]: 7.4 mL/min/kg
